The results in this text go back to ChEMBL document CHEMBL1127576, “Inhibition of human immunodeficiency virus type 1 replication by phosphonoformate- and phosphonoacetate-2',3'-dideoxy-3'-thiacytidine conjugates” (J Med Chem, 1994).

Data set [1] is described as follows: Therapeutic index was measured as concentration required to cause 50% death of uninfected MT-4- cells to IC50 concentration required to inhibit syncytia formation by 50% in HIV-1 infected MT-4 cells. It counts as cell-based, MT4. The conditions noted are these: human, uninfected MT-4 cells and HIV-1 infected MT-4 cells; read-out: TI. The method, boiled down:
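Ratio of ID50 to IC50. ID50: uninfected MT-4 cells (2 × 10⁵), three replicate cultures, with graded analogue concentrations; viability by trypan blue exclusion 6 days after drug addition; ID50 is the concentration killing 50% of cells. IC50: 50% inhibition of syncytia in HIV-1-infected MT-4 cells (1 h infection, 37 °C), scored microscopically at day 5.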

The subject of data set [2] is MT4. As to the kind of experiment: (§1) Concentration required to inhibit syntica formation by 50% in HIV-1 infected MT-4 cells. In kind it is ADME, cell-based. The conditions noted are these: Homo sapiens. In a few lines: (§2)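 MT-4 cells (3 × 10⁵) infected with diluted HIV-1 for 1 h at 37 °C, washed three times, then cultured with inhibitor. Syncytia were counted by inverted light microscopy 5 days post-infection. IC50 was the concentration giving 50% inhibition of syncytia formation without cell toxicity.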

Data set [3] concerns MT4. Described as §1. Particulars: Homo sapiens. It counts as functional, cell-based. In a few lines: as §2

Regarding `O=C(CP(=O)(O)O)Nc1ccn(C2CSC(CO)O2)c(=O)n1` (stereo unspecified), the selectivity ratio in data set [1] is 10. The IC50 (in general, the concentration needed to halve the response being measured) in the data set with MT4 [2] was found to be 100 µM.

Consider `CCOP(=O)(CC(=O)Nc1ccn(C2CSC(CO)O2)c(=O)n1)OCC` (stereo unspecified), for which the selectivity ratio in data set [1] turned out to be 100. In the data set with MT4 [3], this compound came in with a 50% inhibitory concentration (IC50) of 5 µM.

Turning to `CCOP(=O)(OCC)C(=O)OCC1OC(n2ccc(NC(C)=O)nc2=O)CS1` (stereo unspecified), the selectivity ratio in data set [1] came to 350. This compound had an IC50 with MT4 [3] of 0.3 µM.

Consider `CCOP(=O)(CC(=O)OCC1OC(n2ccc(N)nc2=O)CS1)OCC` (stereo unspecified), for which, in data set [1], the selectivity ratio was found to be 50. The compound further came in with a concentration for half-maximal inhibition (IC50) in the data set on MT4 [3] of 10 µM.

As to `Nc1ccn(C2CSC(COP(=O)(O)C(=O)O)O2)c(=O)n1` (stereo unspecified), the selectivity ratio in data set [1] came to 10. The compound further registered an IC50 in the data set on MT4 [3] of 100 µM.

With `Nc1ccn(C2CSC(COC(=O)CP(=O)(O)O)O2)c(=O)n1` (stereo unspecified), the selectivity ratio in data set [1] was found to be 300. Also, in the data set on MT4 [3], the IC50 came to 1 µM.

In the case of `CC(=O)Nc1ccn(C2CSC(COC(=O)P(=O)(O)O)O2)c(=O)n1` (stereo unspecified), the selectivity ratio in data set [1] worked out at 500. The compound also yielded an IC50 in the data set with MT4 [3] of 0.2 µM.

With `Nc1ccn([C@@H]2CS[C@H](CO)O2)c(=O)n1` [LAMIVUDINE], the selectivity ratio in data set [1] stood at 1000. 0.1 µM corresponded to half-maximal inhibition with MT4 [3] (IC50).
